Measured values reported in ChEMBL document CHEMBL1127301, “Carbonyl-containing bisphosphonate esters as novel antiinflammatory and antiarthritic agents” (1994).
Several values for one entry are separate records, joined by “and”; a condition that tells them apart may be missing. Identical values can stand only once.

Key:
Assay type in all cases: functional
Mus musculus [1] = assay: Decreased wet tissue weight of DTH-GRA from mice was determined after (sc) administration of a dose of 100 mg/kg after 9 days; conditions: for inhibition in vivo at 100 mg/kg: Mus musculus, sc, 216 h
Summary of the method: (§1)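 Groups of 10 female CF-1 mice (25 g) were sensitized sc over the inguinal node with mBSA/Freund's incomplete adjuvant/dextran. Three weeks later, two 6 mm hydroxyapatite discs soaked in mBSA (30 mg/mL) were implanted sc in the dorsum. Drug was given sc in the scruff. After 9 days, granulomas were excised and wet/dry weights compared with vehicle controls as percent inhibition.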

Mus musculus [2] = assay: Compound was tested for the suppression of Antigen-Induced Arthritis in mice after 28days, at a dose of 10 mg/kg administered subcutaneously; conditions: sc, 672 h, route subcutaneous
Summary of the method: (§2)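 mBSA-sensitized mice were boosted after 7 days and, 14 days later, challenged intraarticularly with 200 μg mBSA in saline in the left rear stifle. Drug in sterile saline was given sc in the scruff from day 0 on a 5-of-7-day regimen to day 28. H&E sagittal joint sections were graded 1–5 for inflammation, pannus, and cartilage/bone erosion; results are percent inhibition.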

Mus musculus [3] = assay: Compound was tested for the suppression of Antigen-Induced Arthritis in mice after 28days, at a dose of 100 mg/kg administered subcutaneously; p<0.001; conditions: sc, 672 h, route subcutaneous; summary of the method: as §2
Mus musculus [4] = assay: Compound was tested for the suppression of Antigen-Induced Arthritis in mice after 28 days, at a dose of 25 mg/kg administered subcutaneously; conditions: sc, 672 h, route subcutaneous; summary of the method: as §2
Mus musculus [5] = assay: Compound was tested for the suppression of Antigen-Induced Arthritis in mice after 28 days, at a dose of 50 mg/kg administered subcutaneously; conditions: sc, 672 h, route subcutaneous; summary of the method: as §2
Mus musculus [6] = assay: Compound was tested for the suppression of Antigen-Induced Arthritis in mice after 28days, which were dosed 100 mg/kg subcutaneously; conditions: sc, 672 h, route subcutaneous; summary of the method: as §2
Mus musculus [7] = assay: Decreased dry tissue weight of DTH-GRA from mice was determined after (sc) administration of a dose of 10 mg/kg after 9 days; summary of the method: as §1
Mus musculus [8] = assay: Decreased wet tissue weight of DTH-GRA from mice was determined after (sc) administration of a dose of 100 mg/kg
Summary of the method: (§3)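 Groups of 10 female CF-1 mice (25 g) sensitized sc over the inguinal lymph node with mBSA emulsion (saline, Freund's incomplete adjuvant, dextran). Three weeks later, two hydroxyapatite discs (6 mm) soaked in mBSA (30 mg/mL saline) implanted sc bilaterally in the dorsum. Compound given sc in scruff of neck in saline vehicle. Granulomas excised after 9 days; wet and dry weights expressed as percent inhibition versus vehicle-dosed controls.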

Mus musculus [9] = assay: Decreased dry tissue weight of DTH-GRA from mice was determined after (sc) administration of a dose of 100 mg/kg; summary of the method: as §3
Mus musculus [10] = assay: Decreased dry tissue weight of DTH-GRA from mice was determined after (sc) administration of a dose of 25 mg/kg; summary of the method: as §3
Mus musculus [11] = assay: Decreased dry tissue weight of DTH-GRA from mice was determined after (sc) administration of a dose of 200 mg/kg; summary of the method: as §3
Mus musculus [12] = assay: Decreased dry tissue weight of DTH-GRA from mice was determined after (sc) administration of a dose of 100 mg/kg after 9 days; conditions: 216 h; summary of the method: as §1
Mus musculus [13] = assay: Decreased wet tissue weight of DTH-GRA from mice was determined after (sc) administration of a dose of 200 mg/kg; summary of the method: as §3
Mus musculus [14] = assay: Decreased wet tissue weight of DTH-GRA from mice was determined after (sc) administration of a dose of 25 mg/kg; summary of the method: as §3
Mus musculus [15] = assay: Decreased dry tissue weight of DTH-GRA from mice was determined after (sc) administration of a dose of 50 mg/kg; summary of the method: as §3
Mus musculus [16] = assay: Decreased wet tissue weight of DTH-GRA from mice was determined after (sc) administration of a dose of 50 mg/kg; summary of the method: as §3
Mus musculus [17] = assay: Compound was tested for the suppression of Antigen-Induced Arthritis in mice after 28 days, which were dosed 10 mg/kg subcutaneously; conditions: sc, 672 h, route subcutaneous; summary of the method: as §2
Mus musculus [18] = assay: Decreased wet tissue weight of DTH-GRA from mice was determined after (sc) administration of a dose of 10 mg/kg after 9 days; summary of the method: as §1
Mus musculus [19] = assay: Compound was tested for the suppression of Antigen-Induced Arthritis in mice after 28days, at a dose of 100 mg/kg administered subcutaneously; conditions: sc, 672 h, route subcutaneous; summary of the method: as §2
Mus musculus [20] = assay: Compound was tested for the suppression of Antigen-Induced Arthritis in mice after 28days, which were dosed 100 mg/kg subcutaneously;; conditions: sc, 672 h, route subcutaneous; summary of the method: as §2

Q: How did the inhibition in vivo at 100 mg/kg (Mus musculus [1]) turn out when `CCOP(=O)(OCC)C(CC(C(=O)c1ccc(OC)cc1)c1ccccn1)P(=O)(OCC)OCC` (centres undefined) was run?
A: 34%

Q: With `CCOC(=O)C(CC(P(=O)(OCC)OCC)P(=O)(OCC)OCC)C(=O)c1ccccc1` (centres undefined) as the compound, how does the inhibition in vivo at 100 mg/kg (Mus musculus [1]) read?
A: 77%

Q: Which inhibition in vivo at 100 mg/kg (Mus musculus [1]) does the source give for `CCOP(=O)(OCC)C(CC1CCCC(c2ccccc2)C1=O)P(=O)(OCC)OCC` (centres undefined) here?
A: 50%

Q: For `CCOP(=O)(OCC)C(C[C@@H]1C(=O)c2ccccc2O[C@H]1c1ccccc1)P(=O)(OCC)OCC`, which inhibition in vivo at 100 mg/kg (Mus musculus [1]) is on record?
A: 67%

Q: `CCOP(=O)(OCC)C(CC(C#N)c1ccccn1)P(=O)(OCC)OCC` (centres undefined) was tested. Which inhibition in vivo at 10 mg/kg (Mus musculus [2]) did it give?
A: 2%

Q: `CCOP(=O)(OCC)C(CC1C(=O)c2ccccc2SC1C)P(=O)(OCC)OCC` (centres undefined) was tested. Which inhibition in vivo at 100 mg/kg (Mus musculus [1]) did it give?
A: 33%

Q: `CCOP(=O)(OCC)C(CC(C(=O)OC)c1ccccc1)P(=O)(OCC)OCC` (centres undefined) was tested. Which inhibition in vivo at 100 mg/kg (Mus musculus [3]) did it give?
A: 38%

Q: What about the inhibition in vivo at 100 mg/kg (Mus musculus [1]) of the same compound?
A: 8%

Q: With `CCOP(=O)(OCC)C(CC1Sc2ccccc2C1=O)P(=O)(OCC)OCC` (centres undefined) as the compound, how does the inhibition in vivo at 100 mg/kg (Mus musculus [1]) read?
A: 27%

Q: For `CCOP(=O)(OCC)C(CC(C#N)c1cccc2ccccc12)P(=O)(OCC)OCC` (centres undefined), which inhibition in vivo at 100 mg/kg (Mus musculus [1]) is on record?
A: 0%

Q: How did the inhibition in vivo at 25 mg/kg (Mus musculus [4]) turn out when `CCOP(=O)(OCC)C(CC(C(=O)c1ccccc1)c1ccccc1)P(=O)(OCC)OCC` (centres undefined) was run?
A: 55%

Q: What about the inhibition in vivo at 50 mg/kg (Mus musculus [5]) of the same compound?
A: 53%

Q: And the Inhibition (Mus musculus [1]; 100 mg/kg)?
A: 51% and 44% and 35%

Q: What about the inhibition in vivo at 100 mg/kg (Mus musculus [1]) of the same compound?
A: 48%

Q: What about the inhibition in vivo at 100 mg/kg (Mus musculus [6]) of the same compound?
A: 52%

Q: What about the Inhibition (Mus musculus [7]) of the same compound?
A: 57% and 48% and 38%

Q: How did the inhibition in vivo at 100 mg/kg (Mus musculus [8]) turn out when `O=P(O)(O)C(Cl)(Cl)P(=O)(O)O` [CLODRONIC ACID] was run?
A: 61%

Q: And the inhibition in vivo at 100 mg/kg (Mus musculus [9])?
A: 63%

Q: And the inhibition in vivo at 25 mg/kg (Mus musculus [10])?
A: 45%

Q: What about the inhibition in vivo at 100 mg/kg (Mus musculus [1]) of the same compound?
A: 45%

Q: And the inhibition in vivo at 200 mg/kg (Mus musculus [11])?
A: 59%

Q: What about the inhibition in vivo at 100 mg/kg (Mus musculus [12]) of the same compound?
A: 50%

Q: And the inhibition in vivo at 200 mg/kg (Mus musculus [13])?
A: 55%

Q: What about the inhibition in vivo at 25 mg/kg (Mus musculus [14]) of the same compound?
A: 45%

Q: And the inhibition in vivo at 50 mg/kg (Mus musculus [15])?
A: 47%

Q: What about the inhibition in vivo at 50 mg/kg (Mus musculus [16]) of the same compound?
A: 48%

Q: For `CCOP(=O)(OCC)C(CC(C(=O)Nc1ccccc1)C(=O)c1ccccc1)P(=O)(OCC)OCC` (centres undefined), which inhibition in vivo at 100 mg/kg (Mus musculus [1]) is on record?
A: 3%

Q: Which inhibition in vivo at 100 mg/kg (Mus musculus [1]) does the source give for `CCOP(=O)(OCC)C(CC(C#N)c1cccs1)P(=O)(OCC)OCC` (centres undefined) here?
A: 40%

Q: Which inhibition in vivo at 100 mg/kg (Mus musculus [1]) does the source give for `CCOP(=O)(OCC)C1(P(=O)(OCC)OCC)CC(C(=O)c2ccccc2)=NN1` here?
A: 31%

Q: Which inhibition in vivo at 100 mg/kg (Mus musculus [1]) does the source give for `CCOP(=O)(OCC)C(CC1Cc2ccccc2C1=O)P(=O)(OCC)OCC` (centres undefined) here?
A: 0%

Q: What does the source list for `CCOP(=O)(OCC)C(CC(=O)C(=O)c1ccccc1)P(=O)(OCC)OCC`?
A: inhibition in vivo at 10 mg/kg (Mus musculus [17]): 12%; inhibition in vivo at 100 mg/kg (Mus musculus [1]): 49%; Inhibition (Mus musculus [18]): 56% and 49% and 43% and 28%; Inhibition (Mus musculus [7]): 45% and 54% and 49% and 38% and 27%

Q: With `CCOP(=O)(OCC)C(CC(C(=O)OC)c1ccccc1O)P(=O)(OCC)OCC` (centres undefined) as the compound, how does the inhibition in vivo at 100 mg/kg (Mus musculus [1]) read?
A: 5%

Q: `CCOP(=O)(OCC)C(CC1COc2ccccc2C1=O)P(=O)(OCC)OCC` (centres undefined) was tested. Which inhibition in vivo at 100 mg/kg (Mus musculus [1]) did it give?
A: 67%

Q: With `CCOP(=O)(OCC)C(CC1CSc2ccc(C)cc2C1=O)P(=O)(OCC)OCC` (centres undefined) as the compound, how does the inhibition in vivo at 100 mg/kg (Mus musculus [19]) read?
A: 21%

Q: And the inhibition in vivo at 100 mg/kg (Mus musculus [1])?
A: 28%

Q: Which inhibition in vivo at 100 mg/kg (Mus musculus [1]) does the source give for `CCOP(=O)(OCC)C(C[C@H]1C(=O)c2ccccc2O[C@H]1c1ccccc1)P(=O)(OCC)OCC` here?
A: 0%

Q: Which results are given for `CCOP(=O)(OCC)C(CC1CCCC(C)C1=O)P(=O)(OCC)OCC` (centres undefined)?
A: inhibition in vivo at 100 mg/kg (Mus musculus [1]): 25%; inhibition in vivo at 100 mg/kg (Mus musculus [20]): 46%

Q: How did the inhibition in vivo at 100 mg/kg (Mus musculus [1]) turn out when `CCOP(=O)(OCC)C(CC1C(=O)c2ccccc2OC1c1ccccc1)P(=O)(OCC)OCC` (centres undefined) was run?
A: 46%

Q: And the inhibition in vivo at 100 mg/kg (Mus musculus [6])?
A: 21%

Q: And the inhibition in vivo at 100 mg/kg (Mus musculus [12])?
A: 47%
